Active and inactive are the calls of the source. The rule behind the calls is not given here.

For assay [1], the system named is PBMC. The assay can be described thus: Immunomodulatory activity in human PBMC assessed as induction of IL12 at 100 ug/ml after 24 hrs. The class given is functional, cell-based. The gist of the method: (§1)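 Human PBMCs plated at 5 × 10^6 cells/mL; compounds dissolved in PBS added at various concentrations, 37 °C for 24 h. Supernatant cytokines/chemokines quantified with human Luminex multiplex kit.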

Assay [2] addresses T1, Toll-like receptor 8 (Homo sapiens) (UniProt Q9NR97).
T1 sequence (whole entry): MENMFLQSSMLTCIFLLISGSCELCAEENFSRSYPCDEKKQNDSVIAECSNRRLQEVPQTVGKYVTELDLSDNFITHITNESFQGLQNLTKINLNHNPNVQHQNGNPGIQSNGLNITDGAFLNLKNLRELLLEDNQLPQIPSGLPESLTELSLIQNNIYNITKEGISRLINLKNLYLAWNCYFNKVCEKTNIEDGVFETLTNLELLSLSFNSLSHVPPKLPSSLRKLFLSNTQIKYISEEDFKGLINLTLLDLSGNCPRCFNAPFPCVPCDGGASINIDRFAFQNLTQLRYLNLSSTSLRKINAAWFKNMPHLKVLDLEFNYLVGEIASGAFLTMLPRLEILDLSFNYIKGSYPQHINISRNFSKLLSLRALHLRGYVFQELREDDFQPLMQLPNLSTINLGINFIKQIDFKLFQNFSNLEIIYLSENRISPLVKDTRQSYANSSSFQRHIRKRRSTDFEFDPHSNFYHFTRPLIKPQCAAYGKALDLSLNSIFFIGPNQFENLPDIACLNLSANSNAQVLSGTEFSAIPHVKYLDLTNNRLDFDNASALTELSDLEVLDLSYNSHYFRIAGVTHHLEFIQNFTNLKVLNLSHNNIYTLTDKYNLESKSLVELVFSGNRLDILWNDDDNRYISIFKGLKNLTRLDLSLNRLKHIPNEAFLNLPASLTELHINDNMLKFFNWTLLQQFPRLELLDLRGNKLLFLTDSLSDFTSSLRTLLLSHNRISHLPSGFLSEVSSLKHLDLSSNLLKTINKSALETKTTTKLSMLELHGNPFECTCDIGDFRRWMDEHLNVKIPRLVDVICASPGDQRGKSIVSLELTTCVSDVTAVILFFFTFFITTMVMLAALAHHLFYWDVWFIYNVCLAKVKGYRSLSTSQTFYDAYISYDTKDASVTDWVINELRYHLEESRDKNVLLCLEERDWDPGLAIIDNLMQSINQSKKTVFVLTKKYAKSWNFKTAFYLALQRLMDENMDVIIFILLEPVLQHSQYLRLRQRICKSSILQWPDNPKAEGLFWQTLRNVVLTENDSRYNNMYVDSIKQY
The assay can be described thus: Activation of human TLR8 expressed in HEK293XL assessed as fold induction of NF-kappaB activity at 50 ug/ml after 18 hrs by reporter gene assay relative to control. The method, boiled down:
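HEK293 cells stably expressing human TLR7 or TLR8, transiently transfected with SEAP reporter plasmid; medium replaced, SIMRA compounds added, 18 h incubation. Supernatant SEAP measured by QuantiBlue; expressed as fold increase in NF-κB activity over PBS control. Tabulated data at 50 μg/mL, representative of three independent experiments.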

Assay [3] relates to PBMC. As to the kind of experiment: Immunomodulatory activity in human PBMC assessed as induction of TNFalpha at 100 ug/ml after 24 hrs. The format is functional, cell-based. The method, boiled down:
as §1

For assay [4], the target named is T2, Toll-like receptor 9 (Mus musculus) (UniProt Q9EQU3).
T2 sequence (whole entry): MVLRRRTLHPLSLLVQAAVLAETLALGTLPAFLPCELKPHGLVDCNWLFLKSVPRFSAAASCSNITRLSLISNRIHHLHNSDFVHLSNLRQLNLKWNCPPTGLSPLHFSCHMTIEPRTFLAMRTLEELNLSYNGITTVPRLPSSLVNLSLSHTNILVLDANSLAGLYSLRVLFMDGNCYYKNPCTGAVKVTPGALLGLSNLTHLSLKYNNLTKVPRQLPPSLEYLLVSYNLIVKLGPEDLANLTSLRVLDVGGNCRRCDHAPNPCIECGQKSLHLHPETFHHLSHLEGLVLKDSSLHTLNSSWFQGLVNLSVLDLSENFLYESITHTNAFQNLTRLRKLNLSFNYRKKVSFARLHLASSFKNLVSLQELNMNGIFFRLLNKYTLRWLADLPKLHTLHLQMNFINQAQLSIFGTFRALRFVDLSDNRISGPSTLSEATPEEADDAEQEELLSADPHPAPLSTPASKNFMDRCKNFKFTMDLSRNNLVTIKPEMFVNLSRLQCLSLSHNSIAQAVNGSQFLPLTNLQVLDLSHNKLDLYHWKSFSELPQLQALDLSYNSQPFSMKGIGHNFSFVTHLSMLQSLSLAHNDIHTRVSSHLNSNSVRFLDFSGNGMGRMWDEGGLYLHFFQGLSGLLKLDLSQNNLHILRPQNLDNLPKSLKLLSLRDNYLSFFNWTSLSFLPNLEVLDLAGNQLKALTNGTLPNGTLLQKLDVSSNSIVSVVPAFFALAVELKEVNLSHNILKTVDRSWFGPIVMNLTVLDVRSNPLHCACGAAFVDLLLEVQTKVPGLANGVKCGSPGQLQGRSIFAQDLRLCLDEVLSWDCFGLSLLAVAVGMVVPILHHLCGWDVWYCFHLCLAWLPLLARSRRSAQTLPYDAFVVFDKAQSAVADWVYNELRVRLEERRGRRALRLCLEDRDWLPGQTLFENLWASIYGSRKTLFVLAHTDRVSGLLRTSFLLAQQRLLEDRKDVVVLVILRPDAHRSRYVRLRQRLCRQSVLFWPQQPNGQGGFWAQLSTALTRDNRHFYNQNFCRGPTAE
As to the kind of experiment: Activation of mouse TLR9 expressed in HEK293 assessed as induction of NF-kappaB activity reporter gene assay. The format is cell-based.

Assay [5] deals with PBMC. As to the kind of experiment: Immunomodulatory activity in human PBMC assessed as induction of IFN-alpha at 100 ug/ml after 24 hrs.
For assay [6], the system named is Splenocyte. The assay can be described thus: Immunomodulatory activity in C57BL/6 mouse splenocytes bearing TLR7 receptor assessed as IL12 release at 100 ug/ml after 24 hrs by ELISA. The class given is functional, cell-based. The gist of the method: (§2)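 C57BL/6 splenocytes in RPMI 1640 with 10% FBS, penicillin/streptomycin, 2 mM L-glutamine, plated at 5 × 10^6 cells/mL; compounds in PBS added, 37 °C for 24 h. Supernatant IL-12 and IL-6 by ELISA; representative of three independent experiments.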

Assay [7] has as its system Splenocyte. As to the kind of experiment: Immunomodulatory activity in C57BL/6 mouse splenocytes bearing TLR7 receptor assessed as IL6 release at 100 ug/ml after 24 hrs by ELISA. The format is functional, cell-based. The method, boiled down:
as §2

`Nc1ccn([C@@H]2O[C@H](COP(=O)(S)O[C@H]3[C@@H](O)[C@H](n4cnc5c(=O)[nH]c(N)nc54)O[C@@H]3COP(=O)(S)O[C@H]3[C@@H](O)[C@H](n4ccc(=O)[nH]c4=O)O[C@@H]3COP(=O)(S)OCCCO)[C@@H](OP(=O)(S)OC[C@H]3O[C@@H](n4ccc(=O)[nH]c4=O)[C@H](O)[C@@H]3OP(=O)(S)OC[C@H]3O[C@@H](n4cnc5c(=O)[nH]c(N)nc54)[C@H](O)[C@@H]3OP(=O)(S)OC[C@H]3O[C@@H](n4ccc(N)nc4=O)[C@H](O)[C@@H]3OP(=O)(S)OC[C@H]3O[C@@H](n4ccc(=O)[nH]c4=O)[C@H](O)[C@@H]3OP(=O)(S)OC[C@H]3O[C@@H](n4ccc(=O)[nH]c4=O)[C@H](O)[C@@H]3OP(=O)(S)OC[C@H]3O[C@@H](n4cnc5c(=O)[nH]c(N)nc54)[C@H](O)[C@@H]3OP(=O)(S)OC[C@H]3O[C@@H](n4ccc(=O)[nH]c4=O)[C@H](O)[C@@H]3OP(=O)(S)OC[C@H]3O[C@@H](n4cnc5c(=O)[nH]c(N)nc54)[C@H](O)[C@@H]3OP(=O)(S)OCC(O)COP(=O)(S)O[C@H]3[C@@H](O)[C@H](n4cnc5c(=O)[nH]c(N)nc54)O[C@@H]3COP(=O)(S)O[C@H]3[C@@H](O)[C@H](n4ccc(=O)[nH]c4=O)O[C@@H]3COP(=O)(S)O[C@H]3[C@@H](O)[C@H](n4cnc5c(=O)[nH]c(N)nc54)O[C@@H]3COP(=O)(S)O[C@H]3[C@@H](O)[C@H](n4ccc(=O)[nH]c4=O)O[C@@H]3COP(=O)(S)O[C@H]3[C@@H](O)[C@H](n4ccc(=O)[nH]c4=O)O[C@@H]3COP(=O)(S)O[C@H]3[C@@H](O)[C@H](n4ccc(N)nc4=O)O[C@@H]3COP(=O)(S)O[C@H]3[C@@H](O)[C@H](n4cnc5c(=O)[nH]c(N)nc54)O[C@@H]3COP(=O)(S)O[C@H]3[C@@H](O)[C@H](n4ccc(=O)[nH]c4=O)O[C@@H]3COP(=O)(S)O[C@H]3[C@@H](O)[C@H](n4ccc(N)nc4=O)O[C@@H]3COP(=O)(S)O[C@H]3[C@@H](O)[C@H](n4cnc5c(=O)[nH]c(N)nc54)O[C@@H]3COP(=O)(S)O[C@H]3[C@@H](O)[C@H](n4ccc(=O)[nH]c4=O)O[C@@H]3COP(=O)(S)OCCCO)[C@H]2O)c(=O)n1` (some centres undefined): the Activity turned out to be 715 pg/mL in assay [1] and 260 pg/mL in assay [3]. The fold change (FC) in assay [2] worked out at 9.2. For the same compound, in assay [4], the outcome was inactive. Also, the IFN-alpha in assay [5] worked out at 81.6 pg/mL.
On to `Nc1ccn([C@@H]2O[C@H](COP(=O)(S)O[C@H]3[C@@H](O)[C@H](n4cnc5c(N)ncnc54)O[C@@H]3COP(=O)(S)O[C@H]3[C@@H](O)[C@H](n4ccc5c(=O)[nH]c(N)nc54)O[C@@H]3COP(=O)(S)O[C@H]3[C@@H](O)[C@H](n4ccc(=O)[nH]c4=O)O[C@@H]3CO)[C@@H](OP(=O)(S)OC[C@H]3O[C@@H](n4ccc5c(=O)[nH]c(N)nc54)[C@H](O)[C@@H]3OP(=O)(S)OC[C@H]3O[C@@H](n4cnc5c(N)ncnc54)[C@H](O)[C@@H]3OC[C@H]3O[C@@H](n4ccc(=O)[nH]c4=O)[C@H](O)[C@@H]3OP(=O)(S)ON[C@H]3O[C@@H](n4ccc5c(=O)[nH]c(N)nc54)[C@H](O)[C@@H]3OP(=O)(S)OC[C@H]3O[C@@H](n4cnc5c(N)ncnc54)[C@H](O)[C@@H]3OP(=O)(S)OC[C@H]3O[C@@H](n4ccc(=O)[nH]c4=O)[C@H](O)[C@@H]3OP(=O)(S)OC[C@H]3O[C@@H](n4ccc(=O)[nH]c4=O)[C@H](O)[C@@H]3OP(=O)(S)OCC(O)COP(=O)(S)O[C@H]3[C@@H](O)[C@H](n4ccc(=O)[nH]c4=O)O[C@@H]3COP(=O)(S)O[C@H]3[C@@H](O)[C@H](n4ccc(=O)[nH]c4=O)O[C@@H]3COP(=O)(S)O[C@H]3[C@@H](O)[C@H](n4cnc5c(N)ncnc54)O[C@@H]3COP(=O)(S)O[C@H]3[C@@H](O)[C@H](n4ccc5c(=O)[nH]c(N)nc54)O[C@@H]3NOP(=O)(S)O[C@H]3[C@@H](O)[C@H](n4ccc(=O)[nH]c4=O)O[C@@H]3CO[C@H]3[C@@H](O)[C@H](n4cnc5c(N)ncnc54)O[C@@H]3COP(=O)(S)O[C@H]3[C@@H](O)[C@H](n4ccc5c(=O)[nH]c(N)nc54)O[C@@H]3COP(=O)(S)O[C@H]3[C@@H](O)[C@H](n4ccc(N)nc4=O)O[C@@H]3COP(=O)(S)O[C@H]3[C@@H](O)[C@H](n4cnc5c(N)ncnc54)O[C@@H]3COP(=O)(S)O[C@H]3[C@@H](O)[C@H](n4ccc5c(=O)[nH]c(N)nc54)O[C@@H]3COP(=O)(S)O[C@H]3[C@@H](O)[C@H](n4ccc(=O)[nH]c4=O)O[C@@H]3CO)[C@H]2O)c(=O)n1` (some centres undefined), for which, in assay [2], the fold change (FC) is 4.6. Further, the outcome in assay [6] and in assay [7] was Active. Further, the result in assay [4] was inactive.
